From ChEMBL document CHEMBL1158773, “Cinnamylphenols from Phyllodium pulchellum” (J Nat Prod, 2005)

Tests used:
HepG2 = experiment: Cytotoxicity against human HepG2 cells by MTT assay; type: functional, cell-based
In short: (§1)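 HepG2 (hepatoma line HA22T) and KB (epidermoid carcinoma, CCRC 60017) cells seeded at (1-1.5) × 10^4/mL and incubated overnight at 37 °C in 5% CO₂. On day 3, MTT (5 mg/mL solution) was added for 4 h, then formazan was dissolved in DMSO and read spectrophotometrically.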

KB = experiment: Cytotoxicity against human KB cells by MTT assay; type: functional, cell-based; in short: as §1

| Compound | IC50 (HepG2) [µM] | IC50 (KB) [µM] |
| --- | --- | --- |
| COc1cc(C/C=C/c2ccc(OC)c(O)c2OC)ccc1O [PULCHELSTYRENE C] | > 100 | 39.8 |
| COc1c(O)ccc(C=O)c1OC | > 100 | > 100 |
| COc1cc2c(c(OC)c1O)C=CCC21C=CC(=O)C=C1 [PULCHELSTYRENE D] | > 100 | > 100 |
| CC1(C)C=Cc2c(cc(O)c3c(=O)c(O)c(-c4ccc(O)cc4)oc23)O1 [CITRUSINOL] | 43.3 | 42.3 |
| COc1c(O)ccc(/C=C\Cc2ccc(O)cc2)c1OC [PULCHELSTYRENE A] | > 100 | > 100 |
| CC1(C)C=Cc2c(cc(O)c3c2O[C@H](c2ccc(O)cc2)[C@@H](O)C3=O)O1 [YUKOVANOL] | > 100 | > 100 |
| COc1cc(C/C=C\c2ccc(O)c(OC)c2OC)ccc1O [PULCHELSTYRENE B] | > 100 | 55.6 |
